Screening data (PubChem)
Sampled rows, rich in hits. Any-hit rate of the full collection: about 3.9%.
CHRM1 PAM – potentiates human M1 receptor response to acetylcholine; AID 588819; P11229; CHO-K1 hM1, Fluo-8 calcium fluorescence, ACh EC20; 0% = ACh EC20, 100% = maximal ACh; hit rate 0.088% among 360,000; activation, % at 3 µM; in the data active means activation above about 19%, passing the limit was not always enough
Target sequence (P11229 whole entry, looked up): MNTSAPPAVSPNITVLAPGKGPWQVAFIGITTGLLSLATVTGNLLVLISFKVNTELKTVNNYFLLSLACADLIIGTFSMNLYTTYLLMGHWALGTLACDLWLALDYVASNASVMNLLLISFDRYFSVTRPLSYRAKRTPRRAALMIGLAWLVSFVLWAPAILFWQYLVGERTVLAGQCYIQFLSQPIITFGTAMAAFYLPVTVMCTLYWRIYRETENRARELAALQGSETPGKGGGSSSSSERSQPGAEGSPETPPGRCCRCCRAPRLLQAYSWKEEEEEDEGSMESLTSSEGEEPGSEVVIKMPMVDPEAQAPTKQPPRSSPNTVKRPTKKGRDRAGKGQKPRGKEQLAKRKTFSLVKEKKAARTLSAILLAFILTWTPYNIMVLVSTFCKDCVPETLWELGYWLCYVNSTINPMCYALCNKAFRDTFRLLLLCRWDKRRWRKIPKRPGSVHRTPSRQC
TAAR1 agonist – human TAAR1 agonism; Q96RJ0; CHO RD-HGA16 TAAR1, Fluo-8 calcium fluorescence; vehicle wells 0%, saturating PEA agonist 100%; activation, % at 3 µM; hit rate 0.99% among 360,000;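 active means activation above the mean activation of all test compounds in the run plus 3 SD, cut at about 38% in these data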
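Assay system – CHO-derived RD-HGA16 cells with stable Gα16 and human TAAR1 · Compound dosing – one-point dosing at 3 µM (nominal) · Incubation – 17-24 h seeding, 75 min 37 °C dye, 30 min RT · Measured by – kinetic Fluo-8 calcium fluorescence · Control set – DMSO vehicle as 0%, PEA at EC100 as 100% · Repeats – single well for each compound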
M1 ag – agonists of human M1 muscarinic receptor. AID 588814. activation, % at 3 µM. CHO-K1 hM1, Fluo-8 calcium fluorescence, agonist mode; 0% DMSO, 100% acetylcholine EC100. hit rate 0.33% among 360,000;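 active means activation above the run's mean compound activation plus 3 SD, cut at about 16% in these data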;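 further: peak over basal fluorescence ratio within a 140 s kinetic read after compound addition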
M1 antag – human CHRM1 antagonism; hit rate 1.3% among 360,000; AID 588852; CHO-K1 hM1, Fluo-8 calcium fluorescence, ACh EC80 antagonist; P11229; inhibition, % at 3 µM;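 active means percent inhibition above its own plate's cutoff, namely the mean of that plate's compound wells plus 3 SD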;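 further: peak over basal fluorescence ratio during 140 s after agonist addition; 0% = ACh EC80 plus DMSO and 100% = DMSO alone without agonist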
HTR2A ag – agonists of mouse serotonin 5-HT2A receptor (HTR2A); CHO-K1 mHTR2A beta-arrestin complementation, luminescence; percent of 30 µM serotonin response; activation, % at 7.6 µM; hit rate 0.66% among 360,000; AID 624169;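 active means activation above a run cutoff, the mean activation of all tested compounds plus 3 SD, cut at about 14% in these data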;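 further: 0% = plate median of compound wells and 100% = 30 µM serotonin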
TAAR1 antagonist – antagonists of human TAAR1. AID 624466. CHO RD-HGA16 TAAR1, Fluo-8 calcium fluorescence, antagonist. inhibition, % at 3 µM. hit rate 1.5% among 360,000. Q96RJ0;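 active means inhibition above a per-plate cutoff, the mean inhibition of test compounds on that plate plus 3 SD, cut at about 49% in these data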;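 further: 0% = DMSO plus EC80 beta-PEA response and 100% = DMSO alone without agonist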
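Assay system: RD-HGA16 CHO cells with stable hTAAR1 and Gα16 / Reagent: EC80 β-phenethylamine stimulus / Doses: 3 µM, single point / Timing: dye loading 75 min at 37 °C, then 30 min room temperature / Measured by: Fluo-8 intracellular calcium dye fluorescence, real-time kinetic reads / Controls: vehicle wells and EC80 agonist wells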
OPRM1 ag – counter-screen for mouse HTR2A agonists: human mu opioid receptor agonists; shares compounds with HTR2A ag; U2OS OPRM1 beta-arrestin PathHunter, luminescence; DMSO 0%, DAMGO 9.3 µM 100%; activation, % at 9.3 µM; hit rate 5.3% among 2,300; AID 624380;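 active means mean activation above the mean of DMSO-only wells plus 3 SD, cut at about 0.5% in these data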
m5-HT2A ag conf – mouse HTR2A agonism confirmed. shares compounds with HTR2A ag. CHO-K1 PathHunter beta-arrestin recruitment, luminescence; DMSO 0%, 30 µM serotonin 100%. activation, % at 7.6 µM. hit rate 19% among 2,300. AID 624381;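 active means mean activation across triplicates above the hit threshold derived in the original primary screen, cut at about 15% in these data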
Numbers without * were called inactive.

For COC(CNC(=O)c1cn(C)c2ccc(S(=O)(=O)N(C)C3CCCCC3)cc2c1=O)OC the results were CHRM1 PAM 1, TAAR1 agonist 2, M1 ag -4, M1 antag 1, HTR2A ag 4 and TAAR1 antagonist 2.
O=C(NC(=S)Nc1ccccc1N1CCCCC1)c1ccc(F)cc1Cl was read as CHRM1 PAM -3, TAAR1 agonist 1, M1 ag -4, M1 antag -1, HTR2A ag 17*, TAAR1 antagonist -32, OPRM1 ag -1 and m5-HT2A ag conf -5.
CCCNC(=O)C1(C)CCCN(Cc2cc(-c3ccccc3)n(C)n2)C1 (stereo unspecified) was read as CHRM1 PAM -1, TAAR1 agonist -1, M1 ag -6, M1 antag -4, HTR2A ag 6 and TAAR1 antagonist 8.
Screening Cc1ccn2cc(C(=O)N3CCCC(Nc4ccc(F)cc4)C3)nc2c1 (stereo unspecified) returned CHRM1 PAM 0, TAAR1 agonist 0, M1 ag -2, M1 antag -3, HTR2A ag 18*, TAAR1 antagonist 4, OPRM1 ag -1 and m5-HT2A ag conf 1.
Screening Cn1c(N)c(C(=O)COC(=O)CCC2CCCC2)c(=O)n(C)c1=O returned CHRM1 PAM 5, TAAR1 agonist 10, M1 ag -7, M1 antag -7, HTR2A ag 20*, TAAR1 antagonist -16, OPRM1 ag 0 and m5-HT2A ag conf -5.
Screening CC(=O)c1ccc(NC(=O)c2cc(Cl)sc2Cl)cc1 returned CHRM1 PAM -4, TAAR1 agonist 3, M1 ag -5, M1 antag 1, HTR2A ag 2 and TAAR1 antagonist 1.
For COc1cc(CN2CCCCCC2)cc([N+](=O)[O-])c1O the results were CHRM1 PAM 10, TAAR1 agonist 0, M1 ag -1, M1 antag -16, HTR2A ag 11 and TAAR1 antagonist -5.
CCC(C(=O)O)n1cnc2scc(-c3ccc(C)c(C)c3)c2c1=O (stereo unspecified) was read as CHRM1 PAM 8, TAAR1 agonist 10, M1 ag -3, M1 antag -15, HTR2A ag 24*, TAAR1 antagonist 6, OPRM1 ag 0 and m5-HT2A ag conf -2.
For COc1ccc(C(=O)OCc2ccc(C)cc2)cc1S(=O)(=O)N1CCOCC1 the results were CHRM1 PAM 5, TAAR1 agonist 12, M1 ag -4, M1 antag 0, HTR2A ag 18*, TAAR1 antagonist 7, OPRM1 ag 0 and m5-HT2A ag conf -3.
`CC(C)(C)C(=O)Nc1cccc(S(=O)(=O)NC2=NCCC2)c1` gave CHRM1 PAM 8, TAAR1 agonist 1, M1 ag -3, M1 antag -6, HTR2A ag 9 and TAAR1 antagonist -11.
Screening CCN(CC)S(=O)(=O)c1ccc(Cl)c(C(=O)NCc2ccco2)c1 returned CHRM1 PAM 3, TAAR1 agonist 11, M1 ag -2, M1 antag 9, HTR2A ag 2 and TAAR1 antagonist 6.
`COc1ccc(OCC(O)CNC(=O)Nc2cccc3ccccc23)cc1` (stereo unspecified) gave CHRM1 PAM 5, TAAR1 agonist 2, M1 ag 1, M1 antag -10, HTR2A ag -3 and TAAR1 antagonist -4.
Screening COc1ccc(Cl)cc1N1C(=NC(=O)C2CCCCC2)SC2CS(=O)(=O)CC21 (stereo unspecified) returned CHRM1 PAM 10, TAAR1 agonist 4, M1 ag 0, M1 antag -8, HTR2A ag 0 and TAAR1 antagonist -7.
Cc1ccc(NC(=O)CN(C)C(=O)COC(=O)CCS(=O)(=O)c2ccc(C)cc2)cc1 was read as CHRM1 PAM 6, TAAR1 agonist 1, M1 ag -3, M1 antag -11, HTR2A ag 8 and TAAR1 antagonist -31.
`COc1ccc(CN2CCN(CC(O)Cn3c4ccccc4c4ccccc43)CC2)cc1` (stereo unspecified) gave CHRM1 PAM -19, TAAR1 agonist 11, M1 ag -7, M1 antag 8, HTR2A ag 19*, TAAR1 antagonist 7, OPRM1 ag 1.1* and m5-HT2A ag conf 8.
Screening NC(=O)c1ccc(N2CCN(c3ccccc3O)CC2)c([N+](=O)[O-])c1 returned CHRM1 PAM -1, TAAR1 agonist 11, M1 ag 6, M1 antag -2, HTR2A ag 1 and TAAR1 antagonist 1.
Screening COc1ccc(-c2ccc(CN3C(C)C(=O)N(Cc4cn(CCC5OCCO5)nn4)CCS3(=O)=O)cc2)cc1OC (stereo unspecified) returned CHRM1 PAM 7, TAAR1 agonist 2, M1 ag -9, M1 antag -12, HTR2A ag -4 and TAAR1 antagonist -3.
For CC(C(=O)O)c1ccc(C(=O)c2cccs2)cc1 (stereo unspecified) the results were CHRM1 PAM -3, TAAR1 agonist 1, M1 ag 0, M1 antag -16, HTR2A ag 18*, TAAR1 antagonist 5, OPRM1 ag 0 and m5-HT2A ag conf 49*.
Screening O=C(Cn1c(=O)c2cccn2c2cccnc21)N1CCN(c2ccc(Cl)cc2)CC1 returned CHRM1 PAM 8, M1 ag -3, M1 antag -7, HTR2A ag 15*, OPRM1 ag -1 and m5-HT2A ag conf -1.
COc1ccc(S(=O)(=O)N2CCOCC2)cc1OC was read as CHRM1 PAM 0, TAAR1 agonist -1, M1 ag -6, M1 antag -10, HTR2A ag -4 and TAAR1 antagonist 10.
`Cc1cccc2nc(-c3cccc(NC(=O)c4ccc(Cl)cc4)c3)cn12` gave CHRM1 PAM 5, TAAR1 agonist -1, M1 ag -1, M1 antag -4, HTR2A ag 22*, TAAR1 antagonist -6, OPRM1 ag -1 and m5-HT2A ag conf -4.
Screening CCOC(=O)C1(CC2CC2)CCN(Cc2cc(Cl)c(O)c(OC)c2)CC1 returned CHRM1 PAM 5, TAAR1 agonist 5, M1 ag -6, M1 antag -1, HTR2A ag 20*, TAAR1 antagonist 0, OPRM1 ag 0 and m5-HT2A ag conf -4.
`Cc1ccc(S(=O)(=O)N(C)[C@H]2C[C@H]3c4[nH]c5cccc(-c6ccccc6)c5c4CCN3C(=O)[C@H]2[C@H](C)O)cc1` gave TAAR1 agonist 1 and TAAR1 antagonist 1.
